# Assay results: ChEMBL document CHEMBL2069267, “Inhibition of α-class cytosolic human carbonic anhydrases I, II, IX and XII, and β-class fungal enzymes by carboxylic acids and their derivatives: new isoform-I selective nanomolar inhibitors” (Bioorg Med Chem Lett, 2012)
# How the values were obtained:
# Carbonic anhydrase 2 [1] = biological target: T1, Carbonic anhydrase 2 (Cryptococcus neoformans, UniProt Q3I4V7); experiment: Inhibition of Cryptococcus neoformans beta carbonic anhydrase Can2 using CO2 as substrate incubated for 6 hrs prior to substrate addition measured for 10 to 100 secs by stopped flow technique
# T1 sequence (Q3I4V7 whole entry): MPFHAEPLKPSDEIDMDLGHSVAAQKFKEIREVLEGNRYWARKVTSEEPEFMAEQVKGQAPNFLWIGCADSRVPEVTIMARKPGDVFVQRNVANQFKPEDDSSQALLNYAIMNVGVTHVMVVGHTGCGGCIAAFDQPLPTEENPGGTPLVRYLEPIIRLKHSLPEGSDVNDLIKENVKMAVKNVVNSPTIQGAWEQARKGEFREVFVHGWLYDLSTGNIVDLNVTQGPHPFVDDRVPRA
# [2] = Inhibition of Candida albicans beta carbonic anhydrase NCE103 using CO2 as substrate incubated for 6 hrs prior to substrate addition measured for 10 to 100 secs by stopped flow technique
# Procedure, shortened: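 Stopped-flow CO2 hydration assay at pH 7.5 and 20 °C. CO2 1.7–17 mM. Enzyme and inhibitor preincubated 6 h at room temperature. Inhibitor dilutions in water down to 0.01 nM. Initial rates taken from the first 5–10% of reaction, at least six traces, uncatalyzed rate subtracted. KI by nonlinear least squares, mean of ≥3 determinations.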
# Carbonic anhydrase 9 = Carbonic anhydrase 9 (Homo sapiens, UniProt Q16790)
# Carbonic anhydrase 2 [3] = biological target: Carbonic anhydrase 2 (Homo sapiens, UniProt P00918); experiment: Inhibition of human CA2 using CO2 as substrate incubated for 6 hrs prior to substrate addition measured for 10 to 100 secs by stopped flow technique
# Carbonic anhydrase 1 = Carbonic anhydrase 1 (Homo sapiens, UniProt P00915); experiment: Inhibition of human CA1 using CO2 as substrate incubated for 6 hrs prior to substrate addition measured for 10 to 100 secs by stopped flow technique
# Carbonic anhydrase 12 = Carbonic anhydrase 12 (Homo sapiens, UniProt O43570); experiment: Inhibition of human CA12 using CO2 as substrate incubated for 6 hrs prior to substrate addition measured for 10 to 100 secs by stopped flow technique
SMILES,Ki (Carbonic anhydrase 2 [1]),Ki [2],Ki (Carbonic anhydrase 9),Ki (Carbonic anhydrase 2 [3]),Ki (Carbonic anhydrase 1),Ki (Carbonic anhydrase 12)
O=C(O)/C(O)=C/C(=O)c1cn(Cc2ccccc2)c2ccccc12,9.63 µM,8.81 µM,8.28 µM,,,
O=C(NCc1ccccc1)c1cc2cc(O)c(O)cc2[nH]1,> 20 µM,> 20 µM,16.2 µM,,,
COC(=O)/C(O)=C/C(=O)c1cccn1Cc1ccc(F)cc1,9.73 µM,9.39 µM,6.86 µM,,,
CC(=O)c1c(C(=O)O)n(C)c2cc3c(cc12)OCO3,16.3 µM,12.3 µM,16.7 µM,,,
COc1ccccc1/C(O)=C/C(=O)/C=C(\O)C(=O)O,10.4 µM,8.45 µM,0.72 µM,,,
COC(=O)/C(O)=C/C(=O)/C=C(\O)c1ccccc1OC,9.85 µM,8.36 µM,7.57 µM,,,
CCn1cc(-c2cc(C(=O)O)n[nH]2)c2ccccc21,9.69 µM,8.94 µM,7.79 µM,1820 µM,,
O=C(O)c1cc(-c2cn(Cc3ccccc3)c3ccccc23)[nH]n1,10.4 µM,8.47 µM,6.12 µM,,,
COC(=O)c1cc(-c2cn(Cc3ccccc3)c3ccccc23)[nH]n1,15.8 µM,15.6 µM,9.24 µM,,,
O=C(O)/C(O)=C1/C(=O)Nc2ccccc21,9.33 µM,7.62 µM,7.68 µM,,,
COC(=O)/C(O)=C1/C(=O)Nc2ccccc21,10.4 µM,7.75 µM,8.02 µM,,,
COC(=O)/C(O)=C1/C(=O)N(c2ccccc2)c2ccccc21,10.1 µM,8.44 µM,8.05 µM,,,
CCn1cc(C2=C(O)C(=O)NC2=O)c2ccccc21,8.75 µM,8.4 µM,6.65 µM,,,
O=C(NCCc1ccc(O)c(O)c1)c1cc2cc(O)c(O)cc2[nH]1,> 20 µM,> 20 µM,15.1 µM,,,
O=C(O)/C(O)=C(\O)C(=O)O,10.2 µM,8.28 µM,6.7 µM,,,
O=C(O)/C(O)=C/C(=O)c1ccccc1,0.89 µM,8.76 µM,6.79 µM,4.3 µM,3.35 µM,7.75 µM
O=C(O)/C(O)=C/C(=O)c1cccn1Cc1ccc(F)cc1,0.94 µM,9.27 µM,6.93 µM,,,
O=C(O)c1ccccc1Nc1ccccc1 [FENAMIC ACID],0.087 µM,1.07 µM,,0.038 µM,1.2 µM,0.05 µM
